Data as given in ChEMBL document CHEMBL5058577, “EUbOPEN Chemogenomics Library 2 (Multiplex)” (2022).

Tested on: HEK-293T
Assay: Multiplex assay against HEK293T
Type: toxicity, cell-based
Details: human
Outline: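 Cells were classed with CellPathfinder machine-learning gating, first as Hoechst high-intensity objects or normal cells, then (normal cells) as healthy, pyknosed or fragmented nuclei, and finally (pyknosed cells) as mitotic or apoptotic. Staining of live cells at seeding used Hoechst33342, BioTracker Green Microtubule Cytoskeleton Dye, MitoTracker Red and Annexin V Alexa Fluor 680, with imaging on a CQ1 microscope at 37°C and 5% CO2 after compound addition. Tubulin, mitochondrial-mass and membrane-permeability phenotypes are per cents of healthy-nucleus cells.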

[1] = 12 h, 1 µM, compound concentration 1 uM, replicate 1
[2] = 12 h, 1 µM, compound concentration 1 uM, replicate 2
[3] = 12 h, 10 µM, compound concentration 10 uM, replicate 1
[4] = 12 h, 10 µM, compound concentration 10 uM, replicate 2
[5] = 24 h, 1 µM, compound concentration 1 uM, replicate 1
[6] = 24 h, 1 µM, compound concentration 1 uM, replicate 2
[7] = 24 h, 10 µM, compound concentration 10 uM, replicate 1
[8] = 24 h, 10 µM, compound concentration 10 uM, replicate 2
[9] = 48 h, 1 µM, compound concentration 1 uM, replicate 1
[10] = 48 h, 1 µM, compound concentration 1 uM, replicate 2
[11] = 48 h, 10 µM, compound concentration 10 uM, replicate 1
[12] = 48 h, 10 µM, compound concentration 10 uM, replicate 2

COc1ccccc1N1CCN(CCCCNC(=O)c2ccc3ccccc3c2)CC1.Cl
Population Apoptotic (%) [1]: 45%
Population Healthy Nuclei (%) [1]: 81%
Population Hoechst High Intensity Objects (%) [1]: 6%
Population Mitochondria Different-Phenotype (%) [1]: 53%
Population Mitotic Cells (%) [1]: 54%
Population Normal (%) [1]: 93%
Population Tubulin-Different-Phenotype (%) [1]: 41%
Total Cell Count [1]: 430
Population Apoptotic (%) [2]: 36%
Population Healthy Nuclei (%) [2]: 79%
Population Hoechst High Intensity Objects (%) [2]: 5%
Population Mitochondria Different-Phenotype (%) [2]: 76%
Population Mitotic Cells (%) [2]: 63%
Population Normal (%) [2]: 94%
Population Tubulin-Different-Phenotype (%) [2]: 35%
Total Cell Count [2]: 354
Population Apoptotic (%) [3]: 71%
Population Healthy Nuclei (%) [3]: 69%
Population Hoechst High Intensity Objects (%) [3]: 16%
Population Mitochondria Different-Phenotype (%) [3]: 90%
Population Mitotic Cells (%) [3]: 28%
Population Normal (%) [3]: 83%
Population Tubulin-Different-Phenotype (%) [3]: 75%
Total Cell Count [3]: 321
Population Apoptotic (%) [4]: 70%
Population Healthy Nuclei (%) [4]: 75%
Population Hoechst High Intensity Objects (%) [4]: 15%
Population Mitochondria Different-Phenotype (%) [4]: 93%
Population Mitotic Cells (%) [4]: 29%
Population Normal (%) [4]: 84%
Population Tubulin-Different-Phenotype (%) [4]: 72%
Total Cell Count [4]: 256
Population Apoptotic (%) [5]: 27%
Population Healthy Nuclei (%) [5]: 78%
Population Hoechst High Intensity Objects (%) [5]: 6%
Population Mitochondria Different-Phenotype (%) [5]: 38%
Population Mitotic Cells (%) [5]: 72%
Population Normal (%) [5]: 93%
Population Tubulin-Different-Phenotype (%) [5]: 32%
Total Cell Count [5]: 561
Population Apoptotic (%) [6]: 36%
Population Healthy Nuclei (%) [6]: 82%
Population Mitochondria Different-Phenotype (%) [6]: 62%
Population Mitotic Cells (%) [6]: 63%
Population Tubulin-Different-Phenotype (%) [6]: 26%
Total Cell Count [6]: 444
Population Apoptotic (%) [7]: 56%
Population Healthy Nuclei (%) [7]: 74%
Population Hoechst High Intensity Objects (%) [7]: 13%
Population Mitochondria Different-Phenotype (%) [7]: 96%
Population Mitotic Cells (%) [7]: 43%
Population Normal (%) [7]: 86%
Population Tubulin-Different-Phenotype (%) [7]: 87%
Total Cell Count [7]: 393
Population Apoptotic (%) [8]: 60%
Population Healthy Nuclei (%) [8]: 69%
Population Hoechst High Intensity Objects (%) [8]: 17%
Population Mitochondria Different-Phenotype (%) [8]: 94%
Population Mitotic Cells (%) [8]: 39%
Population Normal (%) [8]: 82%
Population Tubulin-Different-Phenotype (%) [8]: 66%
Total Cell Count [8]: 276
Population Apoptotic (%) [9]: 20%
Population Healthy Nuclei (%) [9]: 81%
Population Hoechst High Intensity Objects (%) [9]: 3%
Population Mitochondria Different-Phenotype (%) [9]: 34%
Population Mitotic Cells (%) [9]: 79%
Population Normal (%) [9]: 96%
Population Tubulin-Different-Phenotype (%) [9]: 20%
Total Cell Count [9]: 841
Population Apoptotic (%) [10]: 46%
Population Healthy Nuclei (%) [10]: 78%
Population Hoechst High Intensity Objects (%) [10]: 5%
Population Mitochondria Different-Phenotype (%) [10]: 37%
Population Mitotic Cells (%) [10]: 53%
Population Normal (%) [10]: 94%
Population Tubulin-Different-Phenotype (%) [10]: 22%
Total Cell Count [10]: 635
Population Apoptotic (%) [11]: 60%
Population Healthy Nuclei (%) [11]: 77%
Population Hoechst High Intensity Objects (%) [11]: 8%
Population Mitochondria Different-Phenotype (%) [11]: 88%
Population Mitotic Cells (%) [11]: 40%
Population Normal (%) [11]: 91%
Population Tubulin-Different-Phenotype (%) [11]: 73%
Total Cell Count [11]: 519
Population Apoptotic (%) [12]: 78%
Population Healthy Nuclei (%) [12]: 78%
Population Hoechst High Intensity Objects (%) [12]: 10%
Population Mitotic Cells (%) [12]: 21%
Population Normal (%) [12]: 89%
Population Tubulin-Different-Phenotype (%) [12]: 71%
Total Cell Count [12]: 329
